Test results taken from ChEMBL document CHEMBL1152956, “Synthesis and cytotoxic activity of 5,6-heteroaromatically annulated pyridine-2,4-diamines” (Bioorg Med Chem, 2009).

Columns and labels:
DAN-G [1] = assay: Cytotoxicity against human DAN-G cells after 96 hrs by crystal violet staining; assay type: functional, cell-based
Summary of the method: (§1)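 Compounds were held as 20 mM DMSO stocks at -20 °C and serially diluted in DMSO to working solutions of 20, 10, 5.0, 2.50, 1.25 and […]. Five of these were diluted 1000-fold into medium, with DMSO-only controls. Dividing cells had 96 h continuous exposure, then glutaraldehyde fixation and crystal violet staining. Dye was redissolved in 70% ethanol and read at OD 570 nm. IC50 came from linear regression of log dose–response curves.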

MCF7 [2] = assay: Cytotoxicity against human MCF7 cells after 96 hrs by crystal violet staining; assay type: functional, cell-based; settings: MCF7, 96 h; summary of the method: as §1
RT-4 [3] = assay: Cytotoxicity against human RT4 cells after 96 hrs by crystal violet staining; assay type: functional, cell-based; settings: RT-4, 96 h; summary of the method: as §1
A-427 [4] = assay: Cytotoxicity against human A427 cells after 96 hrs by crystal violet staining; assay type: functional, cell-based; settings: A-427, 96 h; summary of the method: as §1
5637 [5] = assay: Cytotoxicity against human 5637 cells after 96 hrs by crystal violet staining; assay type: functional, cell-based; settings: Homo sapiens, 5637, 96 h; summary of the method: as §1
[6] = Cytotoxicity against human LCLC-103H cells after 96 hrs by crystal violet staining; assay type: functional, cell-based; summary of the method: as §1
5637 [7] = assay: Growth inhibition of human 5637 cells at 20 uM after 96 hrs by crystal violet staining; assay type: functional; settings: Homo sapiens, 5637, 96 h; read-out: GI
Summary of the method: (§2)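 This was a single-concentration screen. Actively dividing cells had 96 h continuous exposure to compound diluted 1000-fold from a DMSO solution into medium. Cells were fixed with glutaraldehyde and stained with crystal violet. Bound dye was redissolved in 70% ethanol and read at OD 570 nm. Growth inhibition was expressed against untreated controls.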

DAN-G [8] = assay: Growth inhibition of human DAN-G cells at 20 uM after 96 hrs by crystal violet staining; assay type: functional; settings: read-out: GI; summary of the method: as §2
[9] = Growth inhibition of human LCLC-103H cells at 20 uM after 96 hrs by crystal violet staining; assay type: functional; settings: read-out: GI; summary of the method: as §2
A-427 [10] = assay: Growth inhibition of human A427 cells at 20 uM after 96 hrs by crystal violet staining; assay type: functional; settings: A-427, 96 h, read-out: GI; summary of the method: as §2
MCF7 [11] = assay: Growth inhibition of human MCF7 cells at 20 uM after 96 hrs by crystal violet staining; assay type: functional; settings: MCF7, 96 h, read-out: GI; summary of the method: as §2
RT-4 [12] = assay: Growth inhibition of human RT4 cells at 20 uM after 96 hrs by crystal violet staining; assay type: functional; settings: RT-4, 96 h, read-out: GI; summary of the method: as §2

Row | SMILES | IC50 (DAN-G [1]) | IC50 (MCF7 [2]) | IC50 (RT-4 [3]) | IC50 (A-427 [4]) | IC50 5637 [5] | IC50 [6] | inhibition of growth at 20 µM 5637 [7] | inhibition of growth at 20 µM (DAN-G [8]) | inhibition of growth at 20 µM [9] | inhibition of growth at 20 µM (A-427 [10]) | inhibition of growth at 20 µM (MCF7 [11]) | inhibition of growth at 20 µM (RT-4 [12])
1 | CN(C)c1cc(N)c2c(n1)[nH]c1c3ccccc3ccc12 | 9.84 µM | 7.52 µM | 6.56 µM | 6.58 µM | 7.9 µM | 9.67 µM |  |  |  |  |  | 
2 | CN(C)c1cc(N)c2c(n1)[nH]c1ccccc12 | > 20 µM | > 20 µM | > 20 µM | > 20 µM | > 20 µM | > 20 µM | < 50% | < 50% | < 50% | < 50% | < 50% | < 50%
3 | Nc1cc(N2CCCC2)nc2nc(-c3ccccc3)c(-c3ccccc3)cc12 | 6.34 µM | 4.08 µM | 12 µM | 4.33 µM | 2.75 µM | 12.5 µM |  |  |  |  |  | 
4 | Nc1cc(N2CCCC2)nc2oc(-c3ccccc3)c(-c3ccccc3)c12 | > 20 µM | 14.7 µM | 17.7 µM | 13.8 µM | 18.4 µM | > 20 µM |  | < 50% | < 50% |  |  | 
5 | CN(C)c1cc(N)c2c3ccc4ccccc4c3n(C)c2n1 | > 20 µM | 21.3 µM | 12.9 µM | 14.3 µM | > 20 µM | > 20 µM | < 50% | < 50% | < 50% |  |  | 
6 | CN(C)c1cc(N)c2c(-c3ccccc3)c(-c3ccccc3)n(Cc3ccccc3)c2n1 | > 20 µM | > 20 µM | > 20 µM |  | > 20 µM | > 20 µM | < 50% | < 50% | < 50% |  | < 50% | < 50%
7 | COc1ccc(Cn2c3ccccc3c3c(N)cc(N(C)C)nc32)cc1 | > 20 µM | > 20 µM |  | > 20 µM | > 20 µM | > 20 µM | < 50% | < 50% | < 50% | < 50% | < 50% | 
8 | CN(C)c1cc(N)c2c3c(n(Cc4ccccc4)c2n1)CCCC3 | > 20 µM |  |  |  |  | > 20 µM |  | < 50% | < 50% |  |  | 
9 | CCOC(OCC)n1c2ccccc2c2c(N)cc(N(C)C)nc21 | > 20 µM | > 20 µM | > 20 µM | > 20 µM | > 20 µM | > 20 µM | < 50% | < 50% | < 50% | < 50% | < 50% | < 50%
10 | CN(C)c1cc(N)c2ccc3ccccc3c2n1 | 10.2 µM | 6.2 µM | 7.82 µM | 8.22 µM | 10 µM | 8.93 µM |  |  |  |  |  | 
11 | CN(C)c1cc(N)c2c(-c3ccccc3)c(-c3ccccc3)oc2n1 | > 20 µM | 18.8 µM | > 20 µM | 14.6 µM | 14.9 µM | > 20 µM |  | < 50% | < 50% |  |  | < 50%
12 | CN(C)c1cc(N)c2cc(-c3ccccc3)c(-c3ccccc3)nc2n1 | 11.6 µM | 7.79 µM | 14.4 µM | 7.93 µM | 8.03 µM | 13.7 µM |  |  |  |  |  | 
13 | Cc1c2ccncc2c(C)c2c1[nH]c1ccccc12 [ELLIPTECINE] |  | 0.43 µM | 1.21 µM | 0.89 µM | 0.89 µM | 0.8 µM |  |  |  |  |  | 
